Laboratory results as given in ChEMBL document CHEMBL2434893, “Synthesis, DNA binding and anti-leukemic activity of an aminoacyl nucleolipid” (Bioorg Med Chem Lett, 2013).

Tests used:
U-251 = assay: Cytotoxicity against human U251 cells assessed as cell growth at 10 uM after 48 hrs by SRB assay relative to control; type: functional; conditions: U-251, 48 h, read-out: Activity
How it was run: (§1)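 Single-dose (10 μM) screen run by the NCI Developmental Therapeutics Program on its 60 human cancer cell line panel. Viability was determined after 48 h incubation with the cells at 37 °C.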

SNB-75 = assay: Cytotoxicity against human SNB75 cells assessed as cell growth at 10 uM after 48 hrs by SRB assay relative to control; type: functional; conditions: SNB-75, 48 h, read-out: Activity; how it was run: as §1
SF-539 = assay: Cytotoxicity against human SF539 cells assessed as cell growth at 10 uM after 48 hrs by SRB assay relative to control; type: functional; conditions: SF-539, 48 h, read-out: Activity
How it was run: (§2)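 NCI Developmental Therapeutics Program 60-cell-line screen at a single dose of 10 μM. Cells incubated with compound for 48 h at 37 °C before viability determination.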

SF-295 = assay: Cytotoxicity against human SF295 cells assessed as cell growth at 10 uM after 48 hrs by SRB assay relative to control; type: functional; conditions: SF-295, 48 h, read-out: Activity; how it was run: as §2
KM12 = assay: Cytotoxicity against human KM12 cells assessed as cell growth at 10 uM after 48 hrs by SRB assay relative to control; type: functional; conditions: KM12, 48 h, read-out: Activity; how it was run: as §2
HT-29 = assay: Cytotoxicity against human HT-29 cells assessed as cell growth at 10 uM after 48 hrs by SRB assay relative to control; type: functional; conditions: HT-29, 48 h, read-out: Activity; how it was run: as §2
HCT-15 = assay: Cytotoxicity against human HCT15 cells assessed as cell growth at 10 uM after 48 hrs by SRB assay relative to control; type: functional; conditions: HCT-15, 48 h, read-out: Activity; how it was run: as §2
HCT-116 = assay: Cytotoxicity against human HCT116 cells assessed as cell growth at 10 uM after 48 hrs by SRB assay relative to control; type: functional; conditions: HCT-116, 48 h, read-out: Activity; how it was run: as §2
HCC 2998 = assay: Cytotoxicity against human HCC2998 cells assessed as cell growth at 10 uM after 48 hrs by SRB assay relative to control; type: functional; conditions: HCC 2998, 48 h, read-out: Activity; how it was run: as §2
HOP-62 = assay: Cytotoxicity against human HOP62 cells assessed as cell growth at 10 uM after 48 hrs by SRB assay relative to control; type: functional; conditions: HOP-62, 48 h, read-out: Activity; how it was run: as §2
A549 = assay: Cytotoxicity against human A549 cells assessed as cell growth at 10 uM after 48 hrs by SRB assay relative to control; type: functional; conditions: A549, 48 h, read-out: Activity; how it was run: as §2
MOLT-4 = assay: Cytotoxicity against human MOLT4 cells assessed as cell growth at 10 uM after 48 hrs by SRB assay relative to control; type: functional; conditions: MOLT-4, 48 h, read-out: Activity; how it was run: as §2
HL-60(TB) = assay: Cytotoxicity against human HL-60(TB) cells assessed as cell growth at 10 uM after 48 hrs by SRB assay relative to control; type: functional; conditions: HL-60, 48 h, read-out: Activity
How it was run: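 Single-dose screen run by the NCI Developmental Therapeutics Program on its 60 human cancer cell line panel, leukemia lines included. Cells were exposed to 10 μM ligand and incubated at 37 °C for 48 h. Cell viability was then determined.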

CCRF-CEM = assay: Cytotoxicity against human CCRF-CEM cells assessed as cell growth at 10 uM after 48 hrs by SRB assay relative to control; type: functional; conditions: read-out: Activity; how it was run: as §2
[1] = Stability in phosphate buffer assessed as formation of guanine-tetraplex structure at 0.2 to 3.9 mM at 25 degC by CD spectrophotometric analysis; type: physicochemical; conditions: 3900 µM
How it was run: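 GRP78 DNA duplex was annealed from complementary single strands in phosphate binding buffer (140 mM KCl, 1 mM MgCl₂, 5 mM Na₂HPO₄, pH 7.2), then titrated with ligand at 0.2–3.9 mM. CD spectra were recorded, and molar ellipticity was followed at the 260–280 nm maximum and the 248 nm minimum.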

[2] = Binding affinity to GRP78 duplex DNA (unknown origin) at 0.7 mM after 36 hrs by gel shift mobility assay relative to control
How it was run: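 Complementary strands (0.57 μM) annealed in 30% sucrose in TAE buffer (89 mM Tris/acetate, 2.5 mM EDTA, […]), incubated 36 h at 37 °C with ligand at 0, 5, 25, 50, 100 equiv per DNA phosphate (0, 0.2, 0.9, 1.9, 3.9 mM). Run on 24% native PAGE. DNA bands visualized by UV-shadowing at 260 nm. K_D taken from the duplex band ratio with versus without ligand.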

MDA-MB-468 = assay: Cytotoxicity against human MDA-MB-468 cells assessed as cell growth at 10 uM after 48 hrs by SRB assay relative to control; type: functional; conditions: MDA-MB-468, 48 h, read-out: Activity; how it was run: as §2
MDA-MB-231 = assay: Cytotoxicity against human MDA-MB-231 cells assessed as cell growth at 10 uM after 48 hrs by SRB assay relative to control; type: functional; conditions: MDA-MB-231, 48 h, read-out: Activity; how it was run: as §2
DU-145 = assay: Cytotoxicity against human DU145 cells assessed as cell growth at 10 uM after 48 hrs by SRB assay relative to control; type: functional; conditions: DU-145, 48 h, read-out: Activity; how it was run: as §2
UO-31 = assay: Cytotoxicity against human UO31 cells assessed as cell growth at 10 uM after 48 hrs by SRB assay relative to control; type: functional; conditions: UO-31, 48 h, read-out: Activity; how it was run: as §1
TK-10 = assay: Cytotoxicity against human TK10 cells assessed as cell growth at 10 uM after 48 hrs by SRB assay relative to control; type: functional; conditions: TK-10, 48 h, read-out: Activity; how it was run: as §1
SN12C = assay: Cytotoxicity against human SN12C cells assessed as cell growth at 10 uM after 48 hrs by SRB assay relative to control; type: functional; conditions: read-out: Activity; how it was run: as §1
ACHN = assay: Cytotoxicity against human ACHN cells assessed as cell growth at 10 uM after 48 hrs by SRB assay relative to control; type: functional; conditions: read-out: Activity; how it was run: as §2
786-0 = assay: Cytotoxicity against human 786-0 cells assessed as cell growth at 10 uM after 48 hrs by SRB assay relative to control; type: functional; conditions: 786-0, 48 h, read-out: Activity; how it was run: as §2
OVCAR-8 = assay: Cytotoxicity against human OVCAR8 cells assessed as cell growth at 10 uM after 48 hrs by SRB assay relative to control; type: functional; conditions: OVCAR-8, 48 h, read-out: Activity; how it was run: as §2
OVCAR-5 = assay: Cytotoxicity against human OVCAR5 cells assessed as cell growth at 10 uM after 48 hrs by SRB assay relative to control; type: functional; conditions: OVCAR-5, 48 h, read-out: Activity; how it was run: as §2
UACC-62 = assay: Cytotoxicity against human UACC62 cells assessed as cell growth at 10 uM after 48 hrs by SRB assay relative to control; type: functional; conditions: UACC-62, 48 h, read-out: Activity; how it was run: as §1
UACC-257 = assay: Cytotoxicity against human UACC257 cells assessed as cell growth at 10 uM after 48 hrs by SRB assay relative to control; type: functional; conditions: UACC-257, 48 h, read-out: Activity; how it was run: as §1
SK-MEL-28 = assay: Cytotoxicity against human SK-MEL-28 cells assessed as cell growth at 10 uM after 48 hrs by SRB assay relative to control; type: functional; conditions: SK-MEL-28, 48 h, read-out: Activity; how it was run: as §2

CCCCCCCCCCCCCCCC(=O)O[C@@H]1[C@H](OC(=O)CCCCCCCCCCCCCCC)[C@@H](C(=O)N[C@@H](CCCCN)C(=O)OC)O[C@H]1n1cnc2c(=O)[nH]c(NC(=O)C(C)C)nc21.Cl
growth at 10 µM (U-251): 90.2%
growth at 10 µM (SNB-75): 94.1%
growth at 10 µM (SF-539): 103%
growth at 10 µM (SF-295): 108%
growth at 10 µM (KM12): 95%
growth at 10 µM (HT-29): 98.2%
growth at 10 µM (HCT-15): 96.6%
growth at 10 µM (HCT-116): 85.4%
growth at 10 µM (HCC 2998): 101%
growth at 10 µM (HOP-62): 104%
growth at 10 µM (A549): 99.8%
growth at 10 µM (MOLT-4): 93.4%
growth at 10 µM (HL-60(TB)): 98.3%
growth at 10 µM (CCRF-CEM): 86%
Stability [1]: Stable
Activity [2]: 50%
growth at 10 µM (MDA-MB-468): 83.1%
growth at 10 µM (MDA-MB-231): 118%
growth at 10 µM (DU-145): 107%
growth at 10 µM (UO-31): 87.1%
growth at 10 µM (TK-10): 101%
growth at 10 µM (SN12C): 105%
growth at 10 µM (ACHN): 102%
growth at 10 µM (786-0): 98.1%
growth at 10 µM (OVCAR-8): 87%
growth at 10 µM (OVCAR-5): 108%
growth at 10 µM (UACC-62): 112%
growth at 10 µM (UACC-257): 90.1%
growth at 10 µM (SK-MEL-28): 113%
